# Source: PubChem BioAssay (several laboratories)
# Compounds with a hit are over-represented: about 3.8% of the library has one in this group of screens.
# CSC inhib = cancer stem cell viability inhibitors, primary screen, luminescence; cancer stem cell-like cells viability; inhibition, % at 7.5 µM; 300,000 compounds, 1.1% hits; in the data active = inhibition above about 75%; tested in HMLE shEcad cells
# TMEM16A act = TMEM16A chloride channel activators or potentiators, primary screen, cell-based, HTS; AID 623877, 2012; 340,000 compounds, 0.3% hits; B-score at 10 µM; Anoctamin-1 (Mus musculus), Q8BHY3; HEK293 TMEM16A/YFP-H148Q/I152L, iodide quench fluorescence; hits give low values;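 active = fluorescence-ratio B-score plate-corrected deviation score at least 3 library SD below zero, with starting fluorescence score within 5 deviations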;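 also: channel opened by trigger with iodide after compound preincubation; score built on the fluorescence ratio of max minus min over baseline; more negative score means more quench and so TMEM16A activation or potentiation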
# Beta cell apopt = inhibitors of cytokine-induced beta cell apoptosis, primary screen, luminescence; INS-1E cytokine-induced death, ATP luminescence, 48 h; percent of positive-control rescue, neutral wells zero; protection from apoptosis, % (concentration not given with the values); 300,000 compounds, 0.8% hits;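 active = Every replicate reaches about 75%, or at least half do and their mean reaches it too, limit read from the data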;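 also: higher means more ATP so stronger rescue from cytokine killing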
# ANO1 block = TMEM16A chloride channel inhibitors, primary screen, cell-based, HTS. HEK293 TMEM16A/YFP iodide influx fluorescence, ionomycin. normalized B-score (activity score, 25-100; higher = stronger inhibition) at 10 µM. 310,000 compounds, 1.2% hits. AID 588511, 2011;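 active = ratio plate-corrected score three or more library SD toward inhibition, starting fluorescence score within five deviations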;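 also: score derived from kinetic fluorescence span divided by baseline fluorescence per well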
# MC4R barr agon = MC4R agonists recruiting beta-arrestin, primary screen, cell-based, luminescence, agonist arm of biased-ligand search; activation, % at 8.9 µM; 360,000 compounds, 0.98% hits; AID 540308, 2011; U2OS MC4R beta-arrestin complementation; percent of melanotan II response, DMSO zero; Melanocortin receptor 4 (Homo sapiens), P32245;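 active = activation above a per-plate cutoff, the mean activation of sample wells on that plate plus 3 SD, cut at about 8% in these data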
# MC4R antagonist = MC4R antagonists of cAMP signaling, primary screen, cell-based, TR-FRET, antagonist arm of biased-ligand search. 360,000 compounds, 0.48% hits. MC4R-expressing cells, MTII-stimulated cAMP, LANCE TR-FRET. Melanocortin receptor 4 (Homo sapiens), P32245. inhibition, % at 6.5 µM. AID 540295, 2011;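 active = inhibition above its plate's cutoff, the mean of tested wells on that plate plus 3 SD, cut at about 29% in these data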
#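 System: U2OS-MC4R stable cell line; Technique: Eu-cAMP/anti-cAMP TR-FRET, emission 671 nm; Repeats: single well per compound; Also added: Melanotan II; Dosing: one concentration, 6.5 µM nominal; Schedule: 30-min compound, 1-h challenge, 1-h detection, room temperature.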
# A number is an active result; - = inactive; ? = inconclusive; . = no result shown.
SMILES,CSC inhib,TMEM16A act,Beta cell apopt,ANO1 block,MC4R barr agon,MC4R antagonist
Cc1ccc(-n2nc3c(=O)n(C(C)C(=O)NCc4ccc(Cl)cc4)nc(C)c3c2C)cc1 (stereo unspecified),-,-,-,-,-,-
COc1ccc(OC)c(NC(=O)c2nc(S(=O)(=O)Cc3ccccc3)ncc2Cl)c1,106,-,80,-,-,-
Cc1cc(=O)n2nc(N3CCCC(C(=O)N4CCOCC4)C3)sc2n1 (stereo unspecified),-,-5.5,-,-,-,-
COc1ccc(-c2c/c(=N\c3nc(-c4ccccc4)c(C)s3)c3ccccc3o2)cc1O,79.8,-,-,-,-,-
OCCN1CCN(Cc2cc(Cl)c3cccnc3c2O)CC1,-,-,-,-,-,-
Cc1ccc(/C(=N\O)c2oc3c(C)c4oc(=O)cc(C)c4cc3c2C)cc1,105,-,-,-,-,-
COc1ccc(NC(=O)C2CC(=O)N(c3ccccc3F)C2)cc1S(=O)(=O)N1CCCCC1 (stereo unspecified),.,.,.,.,-,-
CCOc1cccc2sc(=NC(=O)CCS(=O)(=O)c3ccc(F)cc3)n(C)c12,-,-,.,-,-,-
COc1ccc(NC(=O)CSc2nc3ccccc3c(=O)n2CCNC(C)=O)cc1,-,-,-,-,-,-
O=C(Nc1nccs1)c1ccc(COc2ccccc2Br)o1,196,-,-,-,-,-
CC1CCN(Cc2c(C(=O)N/N=C/c3cc(Br)ccc3O)nnn2-c2nonc2N)CC1,.,-,90,-,-,-
Cc1ccc(/C=C/S(=O)(=O)NCCC(=O)NCc2ccc(F)cc2)cc1,.,-42,-,.,-,-
O=C(CN1CCCCC1)N/N=C/c1ccccc1OCc1ccccc1,-,-,.,-,-,-
Cn1c(N)c(C(=O)CSc2nn(-c3ccc(F)cc3)c(=S)s2)c(=O)n(C)c1=O,-,-,-,.,-,-
Cc1cc(/C=N/n2cnnc2)c(C)n1-c1ccccc1,-,-,-,-,-,-
Nc1nc(CCl)nc(Nc2ccc3ccccc3c2)n1,.,-,.,.,15,-
COc1ccc(-c2csc(Nc3ccc(C)cn3)n2)cc1OC,-,-,-,-,-,-
CC1(C)CC(NS(=O)(=O)c2ccc(C(C)(C)C)cc2)CC(C)(C)N1,-,-,-,-,-,-
CCC(=O)NC(=S)Nc1ccc(NC(=O)COc2ccc(Cl)cc2Cl)cc1,-,-,-,-,18,-
NC(N)=NC(N)=Nc1ccc(SC(F)(F)F)cc1,-,-,116,-,-,-
CC1=C(C(=O)N2CCOCC2)CC(CC(=O)NCCCCc2ccccc2)C(=O)N1CCC1=CCCCC1 (stereo unspecified),.,.,.,.,-,-
COc1cnc(-c2ccccn2)nc1Sc1ccccc1Cl,-,-,86,-,-,-
COc1cccc(-c2cnc(C(O)c3cccc(F)c3)[nH]2)c1 (stereo unspecified),.,.,.,.,-,-
COc1cc(C)c(NC(=O)COc2ccc3c(c2)CCC3)cc1OC,.,-,-,.,-,-
O=C(Oc1c(CN2CCOCC2)cc(Cl)c2cccnc12)c1cccs1,-,-,122,-,-,-
SMILES,CSC inhib,TMEM16A act,Beta cell apopt,ANO1 block,MC4R barr agon,MC4R antagonist
COC(=O)c1ccc(CNC(=O)COC(=O)C23CC4CC(CC(C4)C2)C3)cc1,-,-,-,-,-,-
O=C([C@@H]1CCCN1C1=NS(=O)(=O)c2ccccc21)N1CCN(c2ccccc2)CC1,.,.,.,.,-,-
COc1cc(/C=C/c2[nH]c(=O)[nH]c(=O)c2[N+](=O)[O-])ccc1OCCC(C)C,77,-,-,-,-,-
COCC(=O)Nc1cc(C)cn(Cc2ccccc2Cl)c1=O,-,-,-,-,-,-
CC(=O)N/C(=C\c1ccccc1)C(=O)OCC(=O)N(CC(C)C)c1c(N)n(Cc2ccccc2)c(=O)[nH]c1=O,-,-,-,-,-,-
CC(C)C[C@@H](CNCC(=O)[C@H](Cc1ccccc1)NC(=O)c1[nH]cnc1C(=O)N[C@H](CN)CC(C)C)NC(=O)c1nc[nH]c1C(=O)N[C@@H](CC(=O)O)C(=O)O,.,.,.,.,-,-
CC(=O)C1CCC2C3CCC4=CC(=O)CCC4(C)C3(F)C(O)CC12C (stereo unspecified),.,-,.,.,-,-
O=C(COc1cccc(F)c1)Nc1nc(-c2cccnc2)cs1,.,-,-,.,-,-
c1csc(CNc2ncnc3sccc23)c1,-,-,80,-,-,-
Cc1cc(C)nc(OC(=O)c2ccc(Cl)cc2Cl)n1,-,.,85,-,.,.
O=C(COC(=O)CCC1CCCC1)Nc1ccc(F)cc1,-,-,-,.,-,-
CCc1ccc(-c2cc(C)no2)cc1S(=O)(=O)NCCc1ccc(OC)c(OC)c1,-,-,-,100,-,-
CCCCCc1ccc(OCCCC[n+]2ccc(C)cc2)c(CCCCC)c1,-,-,111,100,-,-
O=C(Oc1c(CN2CCOCC2)cc(Cl)c2cccnc12)c1ccc(F)cc1,-,-,83,-,-,-
O=C(CCCn1c(=O)[nH]c2ccsc2c1=O)N1CCN(Cc2ccc3c(c2)OCO3)CC1,-,-,-,-,-,-
Cn1c(/C=C/c2ccc(Cl)cc2)nc2ccccc2c1=O,-,-,-,-,9.0,-
O=C(O)/C=C\C(=O)Nc1ccc(N2CCN(c3ccc(Cl)c(Cl)c3)CC2)cc1,85,-,-,-,-,-
CC(=O)Nc1ccc(S(=O)(=O)N2CCN(S(=O)(=O)N3CCOCC3)CC2)cc1,.,-,-,-,-,-
CCC(=O)NC(c1cccs1)c1ccc2cccnc2c1O (stereo unspecified),106,-,107,-,-,-
CS(=O)(=O)c1ncc(Cl)c(C(=O)Nc2ccc(OC(F)F)cc2)n1,135,-,?,-,-,-
COc1cc(-c2noc(C)c2C#Cc2ccc(N)cc2)cc(OC)c1OC,107.8,-,-,-,-,-
COc1ccc(C(=O)N/C(=C\c2ccco2)C(=O)OCc2ccco2)cc1,-,-,.,-,-,-
CCOC(=O)c1c(NC(=O)CSc2nnc(C)c(=O)[nH]2)sc(C)c1-c1ccc(C)cc1,-,-,-,-,-,-
CNc1cnn(-c2ccccc2)c(=O)c1Cl,-,-,-,-,-,-
